Assay results taken from ChEMBL document CHEMBL1641558, “A novel series of potent and selective EP(4) receptor ligands: facile modulation of agonism and antagonism” (Bioorg Med Chem Lett, 2011).
Calls of active or inactive are those of the source. The calls are words filed in the database; no cut-off is given here.

Key:
[1] = Metabolic stability in rat hepatocytes assessed as parent compound remaining after 2 hrs; assay type: ADME, cell-based, Hepatocyte; settings: read-out: Stability
Procedure, shortened: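 Incubation with rat hepatocytes for 2 h. The mixture is analysed by LC/MS for percent parent remaining and metabolite identity.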

[2] = biological target: T1, Prostaglandin E2 receptor EP4 subtype (Homo sapiens, UniProt P35408); experiment: Displacement of [3H]PGE2 from human prostanoid EP4 receptor expressed in HEK293-EBNA cells after 60 mins by scintillation counting; assay type: cell-based
[3] = biological target: T1, Prostaglandin E2 receptor EP4 subtype; experiment: Antagonist activity at human prostanoid EP4 receptor expressed in HEK293 cells assessed as inhibition of PGE2-induced cAMP accumulation by scintillation proximity assay; assay type: functional, cell-based
Procedure, shortened: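 HEK293 cells expressing EP4 receptors. Antagonism is read as inhibition of PGE2-evoked rise in intracellular cAMP, reported as IC50. Agonism is read as cAMP elevation in the same cells without PGE2, reported as EC50.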

Homo sapiens [4] = organism: Homo sapiens; experiment: Selectivity ratio of Ki for human prostanoid EP2 receptor to Ki for human prostanoid EP4
Homo sapiens [5] = organism: Homo sapiens; experiment: Selectivity ratio of Ki for human prostanoid DP receptor to Ki for human prostanoid EP4
Homo sapiens [6] = organism: Homo sapiens; experiment: Selectivity ratio of Ki for human prostanoid EP1 receptor to Ki for human prostanoid EP4
Homo sapiens [7] = organism: Homo sapiens; experiment: Selectivity ratio of Ki for human prostanoid EP3 receptor to Ki for human prostanoid EP4
Homo sapiens [8] = organism: Homo sapiens; experiment: Selectivity ratio of Ki for human prostanoid FP receptor to Ki for human prostanoid EP4
Homo sapiens [9] = organism: Homo sapiens; experiment: Selectivity ratio of Ki for human prostanoid IP receptor to Ki for human prostanoid EP4
Homo sapiens [10] = organism: Homo sapiens; experiment: Selectivity ratio of Ki for human prostanoid TP receptor to Ki for human prostanoid EP4
[11] = Half life in rat at 20 mg/kg, po and 5 mg/kg, iv; assay type: ADME, organism-based; settings: in vivo
Procedure, shortened: (§1)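 Rat pharmacokinetics with potassium salts, given 20 mg/kg orally in 0.5% methocel and 5 mg/kg intravenously in 60% PEG 200. Half-life, oral bioavailability and clearance derived from these dosings.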

[12] = Bioavailability in rat at 20 mg/kg, po and 5 mg/kg, iv; assay type: ADME, organism-based; settings: in vivo; procedure, shortened: as §1
[13] = Clearance in rat at 20 mg/kg, po and 5 mg/kg, iv; assay type: ADME, organism-based; settings: in vivo; procedure, shortened: as §1
Rattus norvegicus [14] = experiment: Antiinflammatory activity in rat assessed as inhibition of complete Freund's adjuvant-induced paw swelling administered daily once 9 days after adjuvant challenge measured on day 18; assay type: functional, organism-based
Procedure, shortened: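 Adjuvant arthritis in rats: complete Freund's adjuvant injected into the left hind paw on day 0. Dosing once daily for 9 days, starting on day 9. Secondary paw volume measured on day 18. Percent inhibition is calculated from the difference between each treated group (n = 7/group) and vehicle control; SEM reported.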

Rattus norvegicus [15] = experiment: Analgesic activity against carrageenan-induced mechanical hyperalgesia in rat assessed as paw withdrawal latency at 10 mg/kg; assay type: functional
Procedure, shortened: (§2)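 Rats given carrageenan injection into the paw at t = 0 h, test article dosed at t = 2 h. At t = 3 h mechanical pressure is applied to the paw and paw withdrawal latency is recorded. Statistics by one-way ANOVA with Dunnett's test versus vehicle control.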

Rattus norvegicus [16] = organism: Rattus norvegicus; experiment: Analgesic activity against carrageenan-induced mechanical hyperalgesia in rat assessed as paw withdrawal latency; assay type: functional, organism-based; procedure, shortened: as §2
Rattus norvegicus [17] = experiment: Antiinflammatory activity in rat assessed as inhibition of complete Freund's adjuvant-induced paw swelling at 0.6 mg/kg administered daily once 9 days after adjuvant challenge measured on day 18
[18] = Drug excretion in rat bile assessed as total radioactivity after 24 hrs; assay type: ADME; settings: in vivo
Hepatocyte [19] = experiment: Oxidative metabolism in rat hepatocytes assessed as protein covalent binding per mg of protein after 2 hrs; assay type: ADME, cell-based
Hepatocyte [20] = experiment: Oxidative metabolism in human hepatocytes assessed as protein covalent binding per mg of protein after 2 hrs; assay type: ADME, cell-based
Rattus norvegicus [21] = organism: Rattus norvegicus; experiment: covalent protein labeling in rat assessed per mg of protein; assay type: ADME, organism-based; settings: in vivo

T1 sequence (P35408 whole entry): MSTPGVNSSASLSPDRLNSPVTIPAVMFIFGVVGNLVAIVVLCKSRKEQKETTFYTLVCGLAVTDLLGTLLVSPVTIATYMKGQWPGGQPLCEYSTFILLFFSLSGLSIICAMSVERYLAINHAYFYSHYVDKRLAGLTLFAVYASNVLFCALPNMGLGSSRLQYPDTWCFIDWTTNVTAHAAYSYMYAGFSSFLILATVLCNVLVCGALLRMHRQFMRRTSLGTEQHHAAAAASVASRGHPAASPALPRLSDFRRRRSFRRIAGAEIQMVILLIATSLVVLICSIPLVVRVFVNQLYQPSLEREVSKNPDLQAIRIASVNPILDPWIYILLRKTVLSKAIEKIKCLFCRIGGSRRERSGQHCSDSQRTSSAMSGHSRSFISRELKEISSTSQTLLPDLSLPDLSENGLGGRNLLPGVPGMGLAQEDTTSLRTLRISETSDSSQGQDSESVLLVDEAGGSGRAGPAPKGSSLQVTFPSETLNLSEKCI

C[C@H](NC(=O)c1cccc2c1N(Cc1ccc(C(F)(F)F)cc1)CC2)c1ccc(C(=O)O)cc1
remaining at 2 h [1]: 36%
Ki [2]: 0.37 nM
IC50 [3]: 2.1 nM
Ratio Ki (Homo sapiens [4]): > 1000
Ratio Ki (Homo sapiens [5]): > 1000
Ratio Ki (Homo sapiens [6]): > 1000
Ratio Ki (Homo sapiens [7]): > 1000
Ratio Ki (Homo sapiens [8]): > 1000
Ratio Ki (Homo sapiens [9]): > 1000
Ratio Ki (Homo sapiens [10]): > 1000
half-life [11]: 4.1 h
bioavailability [12]: 48%
clearance [13]: 11 mL/min/kg
inhibition (Rattus norvegicus [14]): Dose-dependent effect
Activity (Rattus norvegicus [15]): 64%
Activity (Rattus norvegicus [16]): Dose-dependent effect
inhibition (Rattus norvegicus [17]): Active

[3H]c1cc2c(c(C(=O)N[C@@H](C)c3ccc(C(=O)O)cc3)c1)N(Cc1ccc(C(F)(F)F)cc1)CC2
Activity [18]: 86%
Activity (Hepatocyte [19]): 56 pmolequiv/mg
Activity (Hepatocyte [20]): 28 pmolequiv/mg
Activity (Rattus norvegicus [21]): 5 pmol
